From ChEMBL document CHEMBL1142928, “Substitution at the 8-position of 3''-deoxy-cyclic ADP-carbocyclic-ribose, a highly potent Ca2+-mobilizing agent, provides partial agonists” (Bioorg Med Chem, 2007)
Calls of active or inactive are those of the source. No cut-off for these calls is given here.

Legend:
Format in all cases: functional
Echinoidea [1] = assay: Inhibition of cADPcR-induced calcium release in Sea urchin egg homogenate
How it was run: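 Hemicentrotus pulcherrimus egg homogenate was read by fura-2 fluorescence ratio (F340/F380). Homogenate was exposed to graded analogue concentrations, then challenged with the maximal concentration of cADPcR. IC50 values were derived from dose-dependent desensitization (cross-desensitization) of the cADPcR-induced Ca2+ release.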

Echinoidea [2] = assay: Calcium-mobilizing activity in Sea urchin egg homogenate
How it was run: (§1)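 Homogenate of Hemicentrotus pulcherrimus sea urchin eggs. Ca2+ release was monitored fluorometrically with fura-2 as the F340/F380 ratio over a range of analogue concentrations. Each response was expressed as the percent change in ratio relative to the response to the maximal cADPcR concentration. EC50 values were taken from dose–response curves.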

Echinoidea [3] = assay: Calcium-mobilizing activity in Sea urchin egg homogenate relative to cADPcR; how it was run: as §1

Structure (SMILES) | IC50 (Echinoidea [1]) [nM] | EC50 (Echinoidea [2]) [nM] | Activity (Echinoidea [2]) | Activity (Echinoidea [3]) [%]
CCCNc1nc2c(N)[n+]3cnc2n1[C@@H]1O[C@H](COP(=O)(O)OP(=O)([O-])OC[C@@H]2C[C@@H](O)[C@H]3C2)[C@@H](O)[C@H]1O |  |  | inactive | 
[N-]=[N+]=Nc1nc2c(N)[n+]3cnc2n1[C@@H]1O[C@H](COP(=O)(O)OP(=O)([O-])OC[C@@H]2C[C@@H](O)[C@H]3C2)[C@@H](O)[C@H]1O | 1100 | 490 |  | 16
Nc1c2nc(Cl)n3c2nc[n+]1[C@@H]1C[C@H](COP(=O)(O)OP(=O)([O-])OC[C@H]2O[C@@H]3[C@H](O)[C@@H]2O)[C@@H](O)[C@H]1O | 3000 |  |  | 
Nc1c2nc(Cl)n3c2nc[n+]1[C@@H]1C[C@H](COP(=O)([O-])OP(=O)(O)OC[C@H]2O[C@@H]3[C@H](O)[C@@H]2O)C[C@H]1O | 410 | 190 |  | 21

Second part, led by results:

IC50 (Echinoidea [1]) [nM] | EC50 (Echinoidea [2]) [nM] | Structure (SMILES) | Activity (Echinoidea [2]) | Activity (Echinoidea [3]) [%]
4200 |  | [N-]=[N+]=Nc1nc2c(N)[n+]3cnc2n1[C@@H]1O[C@H](COP(=O)(O)OP(=O)([O-])OC[C@H]2C[C@@H]3[C@H](O)[C@@H]2O)[C@@H](O)[C@H]1O |  | 
 | 79 | Nc1c2ncn3c2nc[n+]1[C@@H]1C[C@H](COP(=O)([O-])OP(=O)(O)OC[C@H]2O[C@@H]3[C@H](O)[C@@H]2O)[C@@H](O)[C@H]1O |  | 
96 | 89 | Nc1nc2c(N)[n+]3cnc2n1[C@@H]1O[C@H](COP(=O)([O-])OP(=O)(O)OC[C@H]2C[C@@H]3[C@H](O)[C@@H]2O)[C@@H](O)[C@H]1O |  | 33
44 | 17 | Nc1nc2c(N)[n+]3cnc2n1[C@@H]1O[C@H](COP(=O)(O)OP(=O)([O-])OC[C@@H]2C[C@@H](O)[C@H]3C2)[C@@H](O)[C@H]1O |  | 14
 | 17 | Nc1c2ncn3c2nc[n+]1[C@@H]1C[C@H](COP(=O)([O-])OP(=O)(O)OC[C@H]2O[C@@H]3[C@H](O)[C@@H]2O)C[C@H]1O |  | 100
